Measured values published in ChEMBL document CHEMBL4689842, “EUbOPEN Chemogenomics Library wave 1” (2021).

System: HEK-293T
Experiment: Multiplex assay against HEK293T;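 as to Population Tubulin-Different-Phenotype (%): share of the cells with healthy nuclei that show this phenotype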
Assay type: toxicity, cell-based
Details: human
How it was run: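 Live cells were stained at seeding with Hoechst33342, BioTracker Green Microtubule Cytoskeleton Dye, MitoTracker Red and Annexin V Alexa Fluor 680. Following compound addition, they were imaged on a CQ1 microscope at 37°C and 5% CO2 and gated by CellPathfinder machine learning into Hoechst high-intensity objects or normal cells, with normal cells split into healthy, pyknosed or fragmented nuclei and pyknosed cells into mitotic or apoptotic. Tubulin, mitochondrial-mass and membrane-permeability phenotypes are per cents of healthy-nucleus cells.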

[1] = 12 h, 1 µM, compound concentration 1 uM, replicate 1
[2] = 12 h, 1 µM, compound concentration 1 uM, replicate 2
[3] = 12 h, 10 µM, compound concentration 10 uM, replicate 1
[4] = 12 h, 10 µM, compound concentration 10 uM, replicate 2
[5] = 24 h, 1 µM, compound concentration 1 uM, replicate 1
[6] = 24 h, 1 µM, compound concentration 1 uM, replicate 2
[7] = 24 h, 10 µM, compound concentration 10 uM, replicate 1
[8] = 24 h, 10 µM, compound concentration 10 uM, replicate 2
[9] = 48 h, 1 µM, compound concentration 1 uM, replicate 1
[10] = 48 h, 1 µM, compound concentration 1 uM, replicate 2
[11] = 48 h, 10 µM, compound concentration 10 uM, replicate 1
[12] = 48 h, 10 µM, compound concentration 10 uM, replicate 2

COc1cccc([C@@H](C)NCCCc2ccccc2Cl)c1.Cl [TECALCET HYDROCHLORIDE]
Population Apoptotic (%) [1]: 45% | Population Fragmented Nuclei (%) [1]: 9% | Population Healthy Nuclei (%) [1]: 46% | Population Hoechst High Intensity Objects (%) [1]: 11% | Population Membrane Permeable-Phenotype (%) [1]: 2% | Population Mitochondria Different-Phenotype (%) [1]: 83% | Population Mitotic Cells (%) [1]: 54% | Population Normal (%) [1]: 88% | Population Pyknosed Nuclei (%) [1]: 44% | Population Tubulin-Different-Phenotype (%) [1]: 57% | Total Cell Count [1]: 333 | Population Apoptotic (%) [2]: 16% | Population Fragmented Nuclei (%) [2]: 3% | Population Healthy Nuclei (%) [2]: 29% | Population Hoechst High Intensity Objects (%) [2]: 3% | Population Membrane Permeable-Phenotype (%) [2]: 11% | Population Mitochondria Different-Phenotype (%) [2]: 45% | Population Mitotic Cells (%) [2]: 83% | Population Normal (%) [2]: 96% | Population Pyknosed Nuclei (%) [2]: 67% | Population Tubulin-Different-Phenotype (%) [2]: 41% | Total Cell Count [2]: 188 | Population Apoptotic (%) [3]: 80% | Population Fragmented Nuclei (%) [3]: 9% | Population Healthy Nuclei (%) [3]: 29% | Population Hoechst High Intensity Objects (%) [3]: 12% | Population Membrane Permeable-Phenotype (%) [3]: 2% | Population Mitochondria Different-Phenotype (%) [3]: 100% | Population Mitotic Cells (%) [3]: 19% | Population Normal (%) [3]: 87% | Population Pyknosed Nuclei (%) [3]: 60% | Population Tubulin-Different-Phenotype (%) [3]: 93% | Total Cell Count [3]: 290 | Population Apoptotic (%) [4]: 59% | Population Fragmented Nuclei (%) [4]: 3% | Population Healthy Nuclei (%) [4]: 22% | Population Hoechst High Intensity Objects (%) [4]: 4% | Population Membrane Permeable-Phenotype (%) [4]: 4% | Population Mitochondria Different-Phenotype (%) [4]: 95% | Population Mitotic Cells (%) [4]: 40% | Population Normal (%) [4]: 95% | Population Pyknosed Nuclei (%) [4]: 74% | Population Tubulin-Different-Phenotype (%) [4]: 95% | Total Cell Count [4]: 222 | Population Apoptotic (%) [5]: 36% | Population Fragmented Nuclei (%) [5]: 8% | Population Healthy Nuclei (%) [5]: 64% | Population Hoechst High Intensity Objects (%) [5]: 9% | Population Membrane Permeable-Phenotype (%) [5]: 2% | Population Mitochondria Different-Phenotype (%) [5]: 73% | Population Mitotic Cells (%) [5]: 63% | Population Normal (%) [5]: 90% | Population Pyknosed Nuclei (%) [5]: 26% | Population Tubulin-Different-Phenotype (%) [5]: 52% | Total Cell Count [5]: 417 | Population Apoptotic (%) [6]: 27% | Population Fragmented Nuclei (%) [6]: 3% | Population Healthy Nuclei (%) [6]: 50% | Population Hoechst High Intensity Objects (%) [6]: 2% | Population Membrane Permeable-Phenotype (%) [6]: 10% | Population Mitochondria Different-Phenotype (%) [6]: 25% | Population Mitotic Cells (%) [6]: 72% | Population Normal (%) [6]: 97% | Population Pyknosed Nuclei (%) [6]: 46% | Population Tubulin-Different-Phenotype (%) [6]: 44% | Total Cell Count [6]: 217 | Population Apoptotic (%) [7]: 74% | Population Fragmented Nuclei (%) [7]: 11% | Population Healthy Nuclei (%) [7]: 36% | Population Hoechst High Intensity Objects (%) [7]: 9% | Population Membrane Permeable-Phenotype (%) [7]: 0% | Population Mitotic Cells (%) [7]: 25% | Population Normal (%) [7]: 90% | Population Pyknosed Nuclei (%) [7]: 51% | Total Cell Count [7]: 307 | Population Apoptotic (%) [8]: 63% | Population Fragmented Nuclei (%) [8]: 4% | Population Healthy Nuclei (%) [8]: 41% | Population Hoechst High Intensity Objects (%) [8]: 5% | Population Membrane Permeable-Phenotype (%) [8]: 1% | Population Mitochondria Different-Phenotype (%) [8]: 100% | Population Mitotic Cells (%) [8]: 36% | Population Normal (%) [8]: 94% | Population Pyknosed Nuclei (%) [8]: 53% | Population Tubulin-Different-Phenotype (%) [8]: 97% | Total Cell Count [8]: 233 | Population Apoptotic (%) [9]: 20% | Population Fragmented Nuclei (%) [9]: 6% | Population Healthy Nuclei (%) [9]: 81% | Population Hoechst High Intensity Objects (%) [9]: 5% | Population Membrane Permeable-Phenotype (%) [9]: 2% | Population Mitochondria Different-Phenotype (%) [9]: 22% | Population Mitotic Cells (%) [9]: 79% | Population Normal (%) [9]: 94% | Population Pyknosed Nuclei (%) [9]: 11% | Population Tubulin-Different-Phenotype (%) [9]: 23% | Total Cell Count [9]: 698 | Population Apoptotic (%) [10]: 23% | Population Fragmented Nuclei (%) [10]: 7% | Population Healthy Nuclei (%) [10]: 76% | Population Hoechst High Intensity Objects (%) [10]: 3% | Population Membrane Permeable-Phenotype (%) [10]: 8% | Population Mitochondria Different-Phenotype (%) [10]: 15% | Population Mitotic Cells (%) [10]: 76% | Population Normal (%) [10]: 96% | Population Pyknosed Nuclei (%) [10]: 16% | Population Tubulin-Different-Phenotype (%) [10]: 49% | Total Cell Count [10]: 383 | Population Apoptotic (%) [11]: 73% | Population Fragmented Nuclei (%) [11]: 15% | Population Healthy Nuclei (%) [11]: 55% | Population Hoechst High Intensity Objects (%) [11]: 10% | Population Membrane Permeable-Phenotype (%) [11]: 1% | Population Mitochondria Different-Phenotype (%) [11]: 94% | Population Mitotic Cells (%) [11]: 26% | Population Normal (%) [11]: 89% | Population Pyknosed Nuclei (%) [11]: 29% | Population Tubulin-Different-Phenotype (%) [11]: 89% | Total Cell Count [11]: 355 | Population Apoptotic (%) [12]: 58% | Population Fragmented Nuclei (%) [12]: 4% | Population Healthy Nuclei (%) [12]: 62% | Population Hoechst High Intensity Objects (%) [12]: 2% | Population Membrane Permeable-Phenotype (%) [12]: 0% | Population Mitochondria Different-Phenotype (%) [12]: 93% | Population Mitotic Cells (%) [12]: 41% | Population Normal (%) [12]: 97% | Population Pyknosed Nuclei (%) [12]: 33% | Population Tubulin-Different-Phenotype (%) [12]: 96% | Total Cell Count [12]: 265
